Read-outs that look alike come from different tables or passages of the source.
Key:
[1] = test system: HT-29; assay: Cell proliferation assay, HT-29 colon cancer cells; assay type: cell-based
In short: (§1)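 Cells were kept in RPMI or DMEM with 5% or 10% fetal bovine serum and 1% penicillin/streptomycin. They were plated at 3 × 10^4 cells per well in 12-well plates and treated with DMSO or test compound. After 4 days, cell number and viability were counted on a Vi-Cell viability analyzer. Inhibition is relative to DMSO.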

[2] = test system: LS174T colon cancer cells; assay: Cell proliferation assay, LS174T colon cancer cells; assay type: cell-based; details: Table 3
In short: as §1

[3] = test system: fibroblast HEL 299 cells; assay: Cell proliferation assay, normal fibroblast HEL 299 cells; assay type: cell-based
In short: (§2)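 Cells were obtained from a university collaborator and grown in RPMI or DMEM with 5% or 10% fetal bovine serum plus 1% penicillin/streptomycin. The medium for each line is not specified. Cells were seeded at 3 × 10^4 per well and treated with test compound or DMSO. After 4 days, cell number and viability were counted on an automated cell viability analyzer.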

[4] = test system: lung epithelial BEAS-2B; assay: Cell proliferation assay, normal lung epithelial BEAS-2B cells; assay type: cell-based
In short: as §2

[5] = test system: LS174T colon cancer cells; details: cited from earlier work; for Inhibition of proliferation (%) of LS174T cells: Table 1
[6] = Water solubility; assay type: physicochemical; details: for Water solubility of hydrochloride salt: hydrochloride salts
[7] = test system: cyclin-dependent kinase inhibitor p21^Wif1/Cip1; assay: Western blot of p21^Wif1/Cip1 in LS174T cells; assay type: cell-based; details: 300 nM
[8] = test system: cyclin D1; assay: Western blot of cyclin D1 in LS174T cells; assay type: cell-based; details: 300 nM
In short: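 LS174T colon cancer cells were exposed to test compound at 300 nM. Lysates were immunoblotted with antibodies against cyclin D1, p21Wif1/Cip1 and β-tubulin.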

Question: Which “Percentage inhibition of the proliferation of colon cancer cells” value ([1]; 1 μM) does the source give for `N.N.[Cl][Pt][Cl]` [Cisplatin] here?
Answer: Its value is 4.4±5.9%.

Question: What about the “Percentage inhibition of the proliferation of colon cancer cells” value ([1]; 10 μM) of the same molecule?
Answer: The value was 72.7±3.5%.

Question: And the “Percentage inhibition of the proliferation of colon cancer cells” value ([2]; 1 μM)?
Answer: Its value is 24.2±5.6%.

Question: And the “Percentage inhibition of the proliferation of colon cancer cells” value ([2]; 10 μM)?
Answer: The value was 82.1±1.4%.

Question: And the “Percentage inhibition of the proliferation of normal cells” value (shortened to “Percentage inhibition … of normal cells”) ([3]; 1 μM)?
Answer: The value was 37.5±4.1%.

Question: And the “Percentage inhibition … of normal cells” value ([3]; 10 μM)?
Answer: The value was 57.8±0.3%.

Question: What about the “Percentage inhibition … of normal cells” value ([4]; 1 μM) of the same molecule?
Answer: The value was 39.2±14.9%.

Question: What about the “Percentage inhibition … of normal cells” value ([4]; 10 μM) of the same molecule?
Answer: The value was 82.4±0.2%.

Question: Which “Inhibition of cell proliferation (%) of colon cancer LS174T cells” value ([5]; 30 nM, Table 2) does the source give for `CN(C)c1ccc(C#Cc2c(F)cccc2F)cc1` [Compound 2, 4-((2,6-difluorophenyl)ethynyl)-N,N-dimethylaniline] here?
Answer: The value was 57±1.2%.

Question: What about the “Inhibition of proliferation (%) of LS174T cells” value ([5]; 100 nM) of the same molecule?
Answer: Its value is 85.2±0.5%.

Question: And the “Inhibition of proliferation (%) of LS174T cells” value ([5]; 1 μM)?
Answer: Its value is 99.5±0.1%.

Question: What about the Water solubility ([6]; parent compound) of the same molecule?
Answer: The Water solubility was “sparingly water-soluble”.

Question: And the “Effect on p21^Wif1/Cip1 (western blot)” value [7]?
Answer: The value was “induced cyclin-dependent kinase inhibitor p21^Wif1/Cip1”.

Question: What about the “Effect on cyclin D1 (western blot)” value [8] of the same molecule?
Answer: The value was “inhibited cyclin D1”.

Question: With `CN(C)c1ncc(C#Cc2c(F)cccc2F)c2ccccc12` [Compound 5mm, 4-((2,6-Difluorophenyl)ethynyl)-N,N-dimethylisoquinolin-1-amine] as the molecule, how does the “Effect on p21^Wif1/Cip1 (western blot)” value [7] read?
Answer: Its value is “induced cyclin-dependent kinase inhibitor p21^Wif1/Cip1”.

Question: What about the “Effect on cyclin D1 (western blot)” value [8] of the same molecule?
Answer: The value was “inhibited cyclin D1”.

Question: With `CNc1ncc(C#Cc2c(F)cccc2F)c2ccccc12` [Compound 5nn, 4-((2,6-Difluorophenyl)ethynyl)-N-methylisoquinolin-1-amine] as the molecule, how does the “Effect on p21^Wif1/Cip1 (western blot)” value [7] read?
Answer: Its value is “induced cyclin-dependent kinase inhibitor p21^Wif1/Cip1”.

Question: What about the “Effect on cyclin D1 (western blot)” value [8] of the same molecule?
Answer: The value was “inhibited cyclin D1”.

Question: For `CN1CCN(c2ncc(C#Cc3c(F)cccc3F)c3ccccc23)CC1.Cl` [Compound 5oo, 4-((2,6-Difluorophenyl)ethynyl)-1-(4-methylpiperazin-1-yl)isoquinoline], which “Water solubility of hydrochloride salt” value [6] is on record?
Answer: The value was “completely water-soluble”.

Question: Which “Water solubility of hydrochloride salt” value [6] does the source give for `CN(C)c1ncc(C#Cc2c(F)cccc2F)c2ncccc12` [Compound 5pp, 8-((2,6-Difluorophenyl)ethynyl)-N,N-dimethyl-1,6-naphthyridin-5-amine] here?
Answer: Its value is “completely water-soluble”.
